Rows were chosen to be rich in hits. Some 0.97% of all compounds tested hit in one or more screens of this group.
Dynein cargo inh: dynein cargo transport inhibition; 3617.4 mouse cells, GR-EGFP nuclear translocation imaging; test concentration mostly 20 µM; stimulated with dexamethasone, 1 µM; active compounds read low; z-score, hits read low; actives 0.47% (n = 220,000); AID 1381;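 active = plate z-score of nuclear minus cytoplasmic receptor signal below a set negative limit, without overly bright fluorescence or cell loss, cut at about -3.5 in these data, passing the limit was not always enough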;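 also: z-score of nuclear minus cytoplasmic ring GR-EGFP intensity difference per well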
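medium = tetracycline-free induction medium containing charcoal-stripped FBS | also added = 1.0 µM final dexamethasone stimulus | schedule = 48 h induction, 1 h compound, 30 min dex at 37 °C | technique = fixed, Hoechst-stained cells imaged at 10x for EGFP | measure = GR-EGFP nuclear translocation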
MDM2 E3 inh: Mdm2 E3 ligase (human) inhibition; Q00987; cell-based MDM2 ubiquitination luciferase reporter, 2 h; 0 = plate control, 100 = twice control, blank-subtracted; signal enhancement, % at 5 µM; actives 0.11% (n = 210,000); AID 1230;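 active = signal enhancement of 30% or more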;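 also: luminescence tracks abundance of the self-degrading MDM2-luciferase fusion protein; higher signal means inhibition of MDM2 E3 ligase activity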
Target sequence (Q00987 whole entry, looked up, the tested form may be a part): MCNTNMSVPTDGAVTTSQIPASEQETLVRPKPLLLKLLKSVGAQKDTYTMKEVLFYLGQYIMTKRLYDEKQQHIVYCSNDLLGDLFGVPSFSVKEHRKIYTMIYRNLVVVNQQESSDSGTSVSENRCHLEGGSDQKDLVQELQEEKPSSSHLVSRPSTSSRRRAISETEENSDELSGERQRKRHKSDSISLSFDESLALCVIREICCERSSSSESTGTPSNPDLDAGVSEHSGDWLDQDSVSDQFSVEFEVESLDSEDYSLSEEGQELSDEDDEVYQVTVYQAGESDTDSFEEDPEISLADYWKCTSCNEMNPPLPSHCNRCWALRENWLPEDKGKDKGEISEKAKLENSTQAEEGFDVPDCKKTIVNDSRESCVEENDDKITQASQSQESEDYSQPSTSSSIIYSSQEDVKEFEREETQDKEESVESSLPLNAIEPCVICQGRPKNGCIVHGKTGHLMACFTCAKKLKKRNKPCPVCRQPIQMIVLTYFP
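system = mammalian cells stably expressing self-ubiquitinating, self-degrading MDM2 E3–luciferase fusion | quantity = 2000 cells per well seeded | incubation = 4 h cell settling then 2 h compound exposure, 37 °C | signal = SteadyLite luminescence, 15 min reagent step | benchmarks = plate control and blank wells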
TNF necrop inh: inhibitors of TNF-alpha induced necroptosis in Jurkat FADD-/- cells; activation (protection from cell death), % at 10 µM; actives 0.068% (n = 220,000); Jurkat FADD-/- TNF necroptosis rescue, ATP luminescence, 24 h; 0 = TNF only, 100 = no-TNF cells;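 active = activation, meaning protection from cell death, of at least 50% relative to plate controls; inactive = activation below 50%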;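 also: necroptosis triggered by 40 ng/mL TNF-alpha added together with compound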
B2AR ag: human beta-2 adrenergic receptor agonism by FAP; Am2.2-beta2AR cells, FAP receptor internalization, flow cytometry; response, % (test concentration not listed); actives 0.43% (n = 340,000); AID 504454;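 active = response above a set limit, near 3 SD of response in nonfluorescent compounds, cut at about 42% in these data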
L929 necroptosis: L929 zVAD cell death inhibition | L929 zVAD necroptosis rescue, ATP luminescence, 24 h; with zVAD 60 µM | viability rescue, % at 10 µM | actives 0.38% (n = 220,000);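 active = activation, scaled between plate controls, above about 75%, limit read from the data; inactive = activation under that limit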;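 also: 0% = zVAD with DMSO and 100% = DMSO alone without zVAD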
Dynein confirm: dynein cargo transport inhibition, confirmation; shares compounds with Dynein cargo inh; 3617.4 GR-EGFP nuclear translocation imaging, dexamethasone-induced; AID 463116; actives 69% (n = 1,000); calls only at 20 µM;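 active = inhibition of receptor movement into the nucleus at or above a set limit in both runs, with normal cell brightness and cell count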;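 also: dexamethasone at 1 µM final in well for 30 min; nuclear minus cytoplasmic GR-EGFP mean intensity difference in channel 2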
Active calls of the source: *; i = inactive; ? = inconclusive; . = not tested or not shown; + = active, no number.

SMILES	Dynein cargo inh	MDM2 E3 inh	TNF necrop inh	B2AR ag	L929 necroptosis	Dynein confirm
Cc1ccc2cc(CN(CC3CCCO3)C(=S)NCc3ccco3)c(=O)[nH]c2c1 (stereo unspecified)	-3.6*	-5	-2	-10	-1	i
Cn1c(=O)n(Cc2ccc(Br)cc2)c2ccccc21	-0.18	-14	4	-8	0	.
O=C(NC1CCCc2ccccc21)C1CCN(c2c3c(nc4ncnn24)CCC3)CC1 (stereo unspecified)	-0.065	-5	-1	0	1	.
CCCCc1c(C)nc(N2CCCC2)[nH]c1=O	1.2	-7	1	0	1	.
Cc1cccc(N(C(=O)C(F)(F)F)C(C(=O)NC2CCCCC2)c2cccs2)c1 (stereo unspecified)	0.1	-17	-2	6	0	.
COc1ccc(/C=C/C(=O)CC(O)(c2ccccc2)C(F)(F)F)cc1 (stereo unspecified)	-3.8*	.	-7	7	0	+
COc1cccc(/C=C/C(=O)c2cccc([N+](=O)[O-])c2)c1	-4.5*	-20	0	94*	-1	+
C(C#CCCCCCCCCC[n+]1ccccc1)#CCCCCCCCCC[n+]1ccccc1	.	.	.	21	.	.
Cc1c(-c2ccc(O)cc2)nc2nc(-c3ccccc3)c(-c3ccccc3)nn12	-5.3	-13	-6	.	-1	+
O=[N+]([O-])c1ccccc1C=NNC(=S)NN=Cc1ccccc1[N+](=O)[O-]	.	.	.	9	.	.
CC(=O)Nc1cccc(C(=O)/C=C/c2cccs2)c1	-3.7*	-5	2	-1	0	+
CCOc1cc(/C=C2/COc3ccccc3C2=O)ccc1OCC(=O)N(C)C	-3.6*	-24	-7	13	0	+
CCCn1c(N)c(N(C)C)c(=O)n(CC(=O)Nc2ccc(OC(F)(F)F)cc2)c1=O	-0.59	-18	-2	-3	0	.
CCN(Cc1ccc(OC)c(F)c1)C(=O)CCl	-4.3*	-14	-3	1	0	?
O=c1oc2c3c4c(cc2c(C(F)(F)F)c1CCN1CCOCC1)CCCN4CCC3	-5.7*	-9	1	-27	0	+
CC1CCN(CC(CS(=O)(=O)c2ccc([N+](=O)[O-])cc2)N2CCC(C)CC2)CC1 (stereo unspecified)	-4.7*	-6	-30	5	35	+
CCOC(=O)CSc1n[nH]c(=S)s1	0.61	-7	0	-5	2	.
COc1ccc(Oc2ccc(/C=C/C(=O)c3ccc(O)cc3)cc2[N+](=O)[O-])cc1	-3.6*	-10	-13	40	.	+
C#CC(=O)N(c1ccc(OC)c(OC)c1)C(C(=O)NC1CCCC1)c1cccs1 (stereo unspecified)	-4.7*	-1	-28	17	2	+
CC(=O)N(CCC(c1ccco1)C(C)C)Cc1ccc(Cl)cc1 (stereo unspecified)	-4.7*	-12	-2	-7	0	i
COc1ccc(C(=O)/C=C/C(=O)N(CC(=O)NC2CCCCC2)CC2CCCO2)c(O)c1 (stereo unspecified)	-4.7	-13	-14	112*	26	+
Cc1cc(C)c(S(=O)(=O)ON2C(=O)c3ccccc3C2=O)cc1C	-6.1*	-14	-1	8	0	+
CC(C)N=c1scc(-c2cccs2)n1/N=C/c1ccc(O)c(O)c1O	-4.2*	6	-3	10	1	+
CC1CCN(C(=O)c2ccc3c(Cl)c4c(nc3c2)CCCC4)CC1	-6*	-21	0	-5	-1	+
C=CS(=O)(=O)c1sc(Cl)c(N2CCOCC2)c1[N+](=O)[O-]	-4.3*	5	-1	33	3	+
SMILES	Dynein cargo inh	MDM2 E3 inh	TNF necrop inh	B2AR ag	L929 necroptosis	Dynein confirm
CCOC(=O)c1ccc(NC(=O)COC)cc1	-0.55	12	-2	10	0	.
COc1ccc(CCNC(=O)c2ccccc2N(C)S(=O)(=O)c2ccccc2)cc1	-0.98	0	3	-3	1	.
COC(=O)c1scc(C)c1NC(=O)/C=C/C(=O)O	-3.8*	-12	-9	-6	1	i
C=C(C(=O)c1ccccc1)C(C(=C)C(=O)c1ccccc1)c1ccc(OC)cc1	-3.8*	2	-23	3	8	+
N#Cc1nc(-c2cccc3ccccc23)oc1NCCN1CCOCC1	-3.1	3	-6	2	2	.
N=c1oc2c3c4c(cc2cc1C(=O)Nc1ccccc1)CCCN4CCC3	-4.6*	-40	-2	-17	0	+
Cc1c(C(=O)Cc2ccccc2)n(C)c2ccccc12	0.86	-4	1	3	-1	.
O=C(CCl)N(c1ccccc1)c1ccccc1	-4.5*	-11	-16	3	64	+
Cc1ccc(-c2csc3nc(C)n(-n4c(C)ccc4C)c(=O)c23)o1	-4*	-9	0	8	17	i
COc1ccc(-c2n[nH]c(C)c2-c2cscn2)c(O)c1	-0.64	1	1	-3	0	.
CCCCN(CC(=O)NC1CCCC1)C(=O)C(=O)Nc1ccc2c(c1)OCCO2	.	.	.	-6	.	.
Cc1ccc(C2C3CSCC=C3C(C#N)=C(N)C2(C#N)C#N)cc1 (stereo unspecified)	-4.1*	-16	-1	13	-2	i
O=C(C[n+]1cccc(NC(=O)c2ccccc2)c1)c1ccccc1	-0.53	-5	-1	-10	0	.
O=C(CCl)N(C/C=C/c1ccccc1)c1ccc2c(c1)OCCO2	-4*	-18	-14	34	-2	+
CCOc1ccc(NC(=S)N(CCN2CCOCC2)Cc2cc3cc4c(cc3[nH]c2=O)OCO4)cc1	0.0052	-7	1	-3	2	.
Nn1c(SCc2nc3ccccc3[nH]2)nnc1-c1ccccc1	0.021	0	1	-5	1	.
Cc1ccccc1-n1sc2cc(F)ccc2c1=O	-4.8*	-18	-7	7	0	+
Cc1ccc(NC(=O)Cn2cnc3ccccc32)cc1C	0.75	-4	-3	16	-1	.
CCOC(=O)C1=C(CSc2nc(-c3ccncc3)ccc2C#N)OC(N)=C(C#N)C1c1cccnc1 (stereo unspecified)	-1.6	-18	-4	-13	5	.
Cc1cc(C)c2c(=O)n(CC(=O)NCCCN3CCN(c4ccccc4F)CC3)sc2n1	-7.9*	-20	-6	.	1	+
O=C1CCCc2ccccc2N1Cc1cccc(Cl)c1	0.64	-12	-2	-2	0	.
C/C(=N\NC(=O)c1ccncc1)c1ccc(N2CCOCC2)cc1	.	.	.	4	.	.
O=C(/C=C/c1ccccc1)c1ccc2c(c1)OCCCCO2	-2.3	-34	-6	7	0	.
COCCn1c(=NC(C)=O)sc2cc([N+](=O)[O-])ccc21	1.9	-6	0	5	2	.
O=C(Cn1ncc(Cl)c(Cl)c1=O)N1CCOCC1	-4.2*	-15	18	6	4	+
NC(=O)c1ccc(Oc2ccc(Cl)c3ccccc23)c([N+](=O)[O-])c1	0.38	-13	1	3	1	.

From PubChem
